ChEMBL document CHEMBL1139997, “Structural basis for the activity of the RSK-specific inhibitor, SL0101” (Bioorg Med Chem, 2007)
Each block holds one compound with its values, some of them ahead of it. Calls of active or inactive are those of the source. The rule behind the calls is not given here.

What was measured:
[1] = Inhibition of RSK expressed in SF9 cells
MCF7 [2] = experiment: Antiproliferative activity against human MCF7 cells at >100 uM after 48 hrs; type: functional, cell-based
Procedure, shortened: (§1)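 MCF-7 or MCF-10A cells were seeded at 5000 per well in ATCC-recommended medium. After 24 h the medium was replaced with medium containing compound or vehicle. Viability was read 48 h later by luminescent cell-viability reagent. Results are fold proliferation as % of vehicle-treated cells, mean of n = 2 in quadruplicate ± SD. EC50 was obtained by best-fit curve analysis.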

[3] = Antiproliferative activity against human MCF10A cells up to 200 uM after 48 hrs; type: cell-based; settings: mcf-10a; procedure, shortened: as §1
MCF7 [4] = experiment: Inhibition of RSK mediated mitogen-induced p140 phosphorylation in MCF7 cells pretreated at 75 uM; type: cell-based; settings: Homo sapiens
Procedure, shortened: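 MCF-7 cells were seeded at 3×10^5 per well and serum-starved 24 h. They were pre-incubated with inhibitor or vehicle (2 h per legend; methods state 4 h), then given 500 nM PMA or vehicle for 20 min. Cells were lysed in boiling SDS buffer without DTT, and lysates were normalized for total protein before immunoblotting for phospho-p140.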

MCF7 [5] = experiment: Antiproliferative activity against human MCF7 cells at 75 uM after 48 hrs; type: functional, cell-based; procedure, shortened: as §1
[6] = Growth inhibition of human MCF10A cells at 75 uM 48 hrs; type: cell-based, MCF-10A; procedure, shortened: as §1
Homo sapiens = species on record: Homo sapiens; experiment: Inhibition of RSK activity at 75 uM
[7] = Antiproliferative activity against human MCF10A cells at 15 uM; type: cell-based; settings: mcf-10a; procedure, shortened: as §1
MCF7 [8] = experiment: Antiproliferative activity against human MCF7 cells at 15 uM; type: functional; procedure, shortened: as §1
[9] = Inhibition of RSK expressed in SF9 cells at 10 uM; settings: Homo sapiens
MCF7 [10] = experiment: Antiproliferative activity against human MCF7 cells at 100 uM after 48 hrs; type: functional; procedure, shortened: as §1
MCF7 [11] = experiment: Antiproliferative activity against human MCF7 cells after 48 hrs; type: functional, cell-based; procedure, shortened: as §1

SMILES: COc1ccc(-c2oc3cc(OC)cc(OC)c3c(=O)c2O[C@@H]2O[C@@H](C)[C@H](OC(C)=O)[C@@H](OC(C)=O)[C@H]2O)cc1
Activity ([1]; Homo sapiens): inactive

SMILES: CC(=O)O[C@@H]1[C@@H](OC(C)=O)[C@@H](O)[C@H](Oc2c(-c3ccc(O)cc3)oc3cc(O)cc(O)c3c2=O)O[C@H]1C
Activity (MCF7 [2]): Active | Activity [3]: Not Active

IC50 [1]: 13.2 µM | Activity (Homo sapiens): Active
SMILES: CC(=O)O[C@@H]1[C@@H](OC(C)=O)[C@@H](O)[C@H](Oc2c(-c3ccccc3)oc3cccc(O)c3c2=O)O[C@H]1C
inhibition (MCF7 [4]): 50% | Activity (MCF7 [5]): Active | inhibition at 48 h, 75 µM [6]: 25%

SMILES: CC(=O)Oc1ccc(-c2oc3cc(OC(C)=O)cc(OC(C)=O)c3c(=O)c2O[C@@H]2O[C@@H](C)[C@H](OC(C)=O)[C@@H](OC(C)=O)[C@H]2OC(C)=O)cc1
Activity [7]: Not Active | Activity (MCF7 [8]): 50% | inhibition [9]: 50%

IC50 [1]: 1.56 µM | Activity (Homo sapiens): Active
SMILES: CC(=O)O[C@@H]1[C@@H](OC(C)=O)[C@@H](O)[C@H](Oc2c(-c3ccc(O)cc3)oc3cccc(O)c3c2=O)O[C@H]1C
Activity (MCF7 [4]): Active | Activity (MCF7 [5]): Active | inhibition at 48 h, 75 µM [6]: 25%

IC50 [1]: 24.6 µM
SMILES: CC(=O)O[C@@H]1[C@@H](OC(C)=O)[C@@H](O)[C@H](Oc2c(-c3ccc(O)cc3)oc3cc(O)ccc3c2=O)O[C@H]1C
Activity (MCF7 [10]): 50%

IC50 [1]: 4.37 µM
SMILES: C[C@@H]1O[C@@H](Oc2c(-c3ccc(O)cc3)oc3cc(O)cc(O)c3c2=O)[C@H](O)[C@H](O)[C@H]1O [AFZELIN]
Activity (MCF7 [11]): inactive

IC50 [1]: 0.129 µM
SMILES: CCO[C@@H]1[C@@H](OCC)[C@@H](O)[C@H](Oc2c(-c3ccc(O)cc3)oc3cc(O)cc(O)c3c2=O)O[C@H]1C
